Experimental data as given in ChEMBL document CHEMBL4138223, “Structure-activity relationships for inhibitors of Pseudomonas aeruginosa exoenzyme S ADP-ribosyltransferase activity” (Eur J Med Chem, 2018).

Target: T1, Exoenzyme S (Pseudomonas aeruginosa) (UniProt Q93SQ1)
T1 sequence (whole entry): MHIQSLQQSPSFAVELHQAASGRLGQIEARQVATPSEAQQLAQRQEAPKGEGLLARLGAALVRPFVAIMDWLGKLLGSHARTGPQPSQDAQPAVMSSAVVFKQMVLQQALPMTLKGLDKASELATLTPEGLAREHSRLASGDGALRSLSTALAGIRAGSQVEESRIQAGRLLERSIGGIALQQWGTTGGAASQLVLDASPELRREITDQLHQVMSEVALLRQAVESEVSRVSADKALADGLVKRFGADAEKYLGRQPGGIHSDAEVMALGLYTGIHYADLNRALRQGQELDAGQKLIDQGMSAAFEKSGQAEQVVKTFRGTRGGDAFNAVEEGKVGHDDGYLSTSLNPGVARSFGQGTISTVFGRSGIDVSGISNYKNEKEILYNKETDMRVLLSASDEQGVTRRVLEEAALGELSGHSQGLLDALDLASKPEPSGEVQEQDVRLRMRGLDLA
Test: Inhibition of recombinant Pseudomonas aeruginosa PAK His6-tagged ExoS ADPRT domain expressed in Escherichia coli at 100 uM using human GST-fused vH-Ras as substrate measured over 30 mins in presence of 14.3.3beta and epsilonNAD+ by fluorescence assay relative to control
Conditions: not given

Question: O=C(O)CCc1nc2cc3c(cc2c(=O)[nH]1)CCCC3 was tested. Which inhibition did it give?
Answer: Its inhibition is 27%.

Question: For COc1ccc2c(=O)[nH]c(CCCC(=O)O)nc2c1, which inhibition is on record?
Answer: Its inhibition is 20%.

Question: How did the inhibition turn out when O=C(O)CCCc1nc2cc3c(cc2c(=O)[nH]1)CCC3 was run?
Answer: The inhibition was 50%.

Question: Which inhibition does the source give for O=C(O)CCCc1nc2cc3c(cc2c(=O)[nH]1)CCCC3 here?
Answer: Its inhibition is 22%.

Question: With O=C(O)CCCc1nc2ccc3c(c2c(=O)[nH]1)CCCC3 as the molecule, how does the inhibition read?
Answer: Its inhibition is 30%.

Question: COC(=O)CCc1nc(OC)c2c3c(sc2n1)CCC3 was tested. Which inhibition did it give?
Answer: Its inhibition is 25%.

Question: With O=C(O)CCc1nc2ccc3c(c2c(=O)[nH]1)CCCC3 as the molecule, how does the inhibition read?
Answer: Its inhibition is 45%.

Question: For O=C(O)CCCCc1nc2ccccc2c(=O)[nH]1, which inhibition is on record?
Answer: The inhibition was 69%.

Question: O=C(O)CCCc1nc2ccc3c(c2c(=O)[nH]1)CCC3 was tested. Which inhibition did it give?
Answer: Its inhibition is 60%.

Question: With O=C(O)CCc1nc2sc3c(c2c(=O)[nH]1)CCCCC3 as the molecule, how does the inhibition read?
Answer: Its inhibition is < 50%.

Question: How did the inhibition turn out when COC(=O)CCc1nc(N)c2c3c(sc2n1)CCC3 was run?
Answer: Its inhibition is 12%.

Question: How did the inhibition turn out when O=C(O)c1ccccc1Cc1nc2sc3c(c2c(=O)[nH]1)CCC3 was run?
Answer: The inhibition was 50%.

Question: How did the inhibition turn out when O=C(O)CCCc1nc2ccc([N+](=O)[O-])cc2c(=O)[nH]1 was run?
Answer: The inhibition was 30%.

Question: O=C(O)CCc1nc2sc3c(c2c(=O)[nH]1)CCOC3 was tested. Which inhibition did it give?
Answer: Its inhibition is < 60%.

Question: O=C(O)/C=C/c1nc2ccccc2c(=O)[nH]1 was tested. Which inhibition did it give?
Answer: Its inhibition is < 50%.

Target: T2, Exoenzyme S (Pseudomonas aeruginosa, UniProt Q93SQ1)
T2 sequence (Q93SQ1 whole entry): T1 sequence (whole entry)
Test: Inhibition of recombinant Pseudomonas aeruginosa PAK His6-tagged ExoS ADPRT domain expressed in Escherichia coli using human GST-fused vH-Ras as substrate measured over 30 mins in presence of 14.3.3beta and epsilonNAD+ by fluorescence assay
Conditions: read-out: IC50
Summary of the method: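 Recombinant ExoS ADPRT domain with 14-3-3 cofactor, Ras substrate and εNAD+. Read transfer of fluorescent εADP-ribose to Ras. Compounds tested at 8–10 concentrations in triplicate in three independent runs. IC50 by dose-response curve fitting.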

Question: With O=C(O)CCCc1nc2ccccc2c(=O)[nH]1 as the molecule, how does the IC50 read?
Answer: The IC50 was 25 to 30 µM.

Question: For Nc1nc(CCC(=O)O)nc2sc3c(c12)CCC3, which IC50 is on record?
Answer: The IC50 was > 200 µM.

Question: Which IC50 does the source give for O=C(O)CCc1nc2scc(-c3ccccc3)c2c(=O)[nH]1 here?
Answer: The IC50 was 56 µM.

Question: With O=C(O)[C@H]1C[C@@H]1c1nc2sc3c(c2c(=O)[nH]1)CCC3 (racemic) as the molecule, how does the IC50 read?
Answer: The IC50 was 10 µM.

Question: For O=C(O)/C=C\c1nc2sc3c(c2c(=O)[nH]1)CCC3, which IC50 is on record?
Answer: Its IC50 is 15 µM.

Question: Which IC50 does the source give for O=C(O)CCc1nc2ccc3c(c2c(=O)[nH]1)CCC3 here?
Answer: The IC50 was 54 µM.

Question: For O=C(O)COCc1nc2sc3c(c2c(=O)[nH]1)CCC3, which IC50 is on record?
Answer: Its IC50 is 72 µM.

Question: O=C(O)c1ccc(-c2nc3ccccc3c(=O)[nH]2)cc1 was tested. Which IC50 did it give?
Answer: The IC50 was 30 µM.

Question: For O=C(O)c1ccc(-c2nc3ccccc3c(=O)[nH]2)o1, which IC50 is on record?
Answer: Its IC50 is 32 µM.

Question: Which IC50 does the source give for O=C(O)CCc1ncc(C2=CCCC2)c(=O)[nH]1 here?
Answer: Its IC50 is 200 µM.

Question: With O=C(O)CCc1nc2sc3c(c2c(=O)[nH]1)CCC3 as the molecule, how does the IC50 read?
Answer: Its IC50 is 19 to 20 µM.

Question: Which IC50 does the source give for COC(=O)CCc1nc2sc3c(c2c(=O)[nH]1)CCC3 here?
Answer: Its IC50 is 116 µM.

Question: With O=C(O)CCCCc1nc2sc3c(c2c(=O)[nH]1)CCC3 as the molecule, how does the IC50 read?
Answer: The IC50 was 53 µM.

Question: With O=C(O)[C@H](O)Cc1nc2sc3c(c2c(=O)[nH]1)CCC3 as the molecule, how does the IC50 read?
Answer: The IC50 was 191 µM.

Question: For O=C(O)CCc1nc2cc3c(cc2c(=O)[nH]1)CCC3, which IC50 is on record?
Answer: The IC50 was 98 µM.

Question: Which IC50 does the source give for O=C(O)CCC(=O)Nc1sc2c(c1C(=O)O)CCCC2 here?
Answer: The IC50 was > 200 µM.

Question: With O=C(O)C1CC1c1nc2sc3c(c2c(=O)[nH]1)CCC3 (stereo in doubt; form 1) as the molecule, how does the IC50 read?
Answer: The IC50 was 6.9 µM.

Question: How did the IC50 turn out when O=C1NC(C2CC2C(=O)O)Nc2sc3c(c21)CCC3 (racemic) was run?
Answer: The IC50 was 138 µM.

Question: For O=C(O)CCc1nc2sc3c(c2c(=O)[nH]1)CCCC3, which IC50 is on record?
Answer: The IC50 was 55 µM.

Question: With O=C(O)CCCc1nc2cc(F)c(F)cc2c(=O)[nH]1 as the molecule, how does the IC50 read?
Answer: Its IC50 is 15 µM.

Question: O=C(O)C1CC1c1nc2sc3c(c2c(=O)[nH]1)CCC3 (stereo in doubt; form 2) was tested. Which IC50 did it give?
Answer: The IC50 was 39 µM.

Question: How did the IC50 turn out when O=C(O)/C=C/c1nc2sc3c(c2c(=O)[nH]1)CCC3 was run?
Answer: The IC50 was 70 µM.

Question: Which IC50 does the source give for O=C(O)c1ccccc1-c1nc2sc3c(c2c(=O)[nH]1)CCC3 here?
Answer: The IC50 was 97 µM.

Question: O=C(O)[C@H]1CCC[C@H]1c1nc2sc3c(c2c(=O)[nH]1)CCC3 was tested. Which IC50 did it give?
Answer: The IC50 was 65 µM.

Question: With O=c1[nH]c(CCCO)nc2sc3c(c12)CCC3 as the molecule, how does the IC50 read?
Answer: The IC50 was 52 µM.

Question: Which IC50 does the source give for O=C(O)CCC(=O)Nc1sc2c(c1C(=O)O)CCOC2 here?
Answer: The IC50 was > 200 µM.

Question: Which IC50 does the source give for O=C(O)[C@H]1C[C@H]1c1nc2sc3c(c2c(=O)[nH]1)CCC3 (racemic) here?
Answer: The IC50 was 190 µM.

Question: O=C(O)[C@@H](O)Cc1nc2sc3c(c2c(=O)[nH]1)CCC3 was tested. Which IC50 did it give?
Answer: The IC50 was 55 µM.

Question: CS(=O)(=O)NC(=O)CCc1nc2sc3c(c2c(=O)[nH]1)CCCC3 was tested. Which IC50 did it give?
Answer: Its IC50 is 100 µM.

Question: How did the IC50 turn out when O=c1[nH]c([C@@H]2C[C@H]2c2nn[nH]n2)nc2sc3c(c12)CCC3 (relative stereo) was run?
Answer: The IC50 was 233 µM.

Question: O=C(O)CCCc1nc2cccc(F)c2c(=O)[nH]1 was tested. Which IC50 did it give?
Answer: Its IC50 is 25 µM.

Same assay, conditions: read-out: pIC50 (converted)

Question: For O=C(O)[C@H]1C[C@@H]1c1nc2sc3c(c2c(=O)[nH]1)CCC3 (racemic), which IC50 is on record?
Answer: Its IC50 is 11.2 µM.

Question: For O=C(O)CCc1nc2sc3c(c2c(=O)[nH]1)CCC3, which IC50 is on record?
Answer: The IC50 was 27.5 µM.

Target: T2, Exoenzyme S
Test: Inhibition of Pseudomonas aeruginosa PAK secreted full length ExoS using human GST-fused vH-Ras as substrate preincubated for 10 mins followed by epsilonNAD+ addition measured at 30 mins in presence of 14.3.3beta and epsilonNAD+ by real-time fluorescent assay
Conditions: read-out: IC50
Summary of the method: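 Induce ExoS secretion by growing P. aeruginosa PAK overnight at 37 °C in shaken LB. Dilute to OD600 0.001 in LB with 5 mM EGTA and 20 mM MgCl2, then shake 4 h at 37 °C. Add the culture to 500 nM 14-3-3b, vH-Ras and compound in triplicate (13 concentrations, 1% DMSO). Start with εNAD+. Use PAKΔexoS as negative control. Read fluorescence kinetically at 302/410; IC50 from linear-phase velocity (% control), two independent runs.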

Question: Which IC50 does the source give for O=C(O)[C@H]1C[C@@H]1c1nc2sc3c(c2c(=O)[nH]1)CCC3 (racemic) here?
Answer: The IC50 was 2.36 µM.

Question: With O=C(O)/C=C\c1nc2sc3c(c2c(=O)[nH]1)CCC3 as the molecule, how does the IC50 read?
Answer: Its IC50 is 3.51 µM.

Question: With O=C(O)CCc1nc2sc3c(c2c(=O)[nH]1)CCC3 as the molecule, how does the IC50 read?
Answer: The IC50 was 6.93 µM.

Question: For O=C(O)C1CC1c1nc2sc3c(c2c(=O)[nH]1)CCC3 (stereo in doubt; form 1), which IC50 is on record?
Answer: Its IC50 is 1.32 µM.

Question: O=C(O)C1CC1c1nc2sc3c(c2c(=O)[nH]1)CCC3 (stereo in doubt; form 2) was tested. Which IC50 did it give?
Answer: The IC50 was 8.31 µM.

Question: Which IC50 does the source give for O=C(O)CCCc1nc2cccc(F)c2c(=O)[nH]1 here?
Answer: The IC50 was 7.67 µM.

Same assay, conditions: read-out: pIC50 (converted)

Question: For O=C(O)[C@H]1C[C@@H]1c1nc2sc3c(c2c(=O)[nH]1)CCC3 (racemic), which IC50 is on record?
Answer: Its IC50 is 2.4 µM.
